According to the array DNA melting data of Ke et al. (doi:10.1101/2024.01.08.574731):

What was measured:
[1] = folding enthalpy; higher = less favourable; fluorescence melt of hairpins on a sequencing array, two-state fit; details: sodium 0.088 M
Procedure, shortened: (§1)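 To match UV melts, fitted temperatures were raised by 9.35 °C. These fits were bootstrapped two-state models that gave melting temperature and folding enthalpy, combined by inverse variance over four replicates. The input was normalised Cy3 fluorescence of library hairpins with annealed Cy3 and quencher oligos on a sequenced MiSeq flow cell, imaged in 50 mM Na-HEPES pH 8.0, 25 mM NaCl in 2.5 °C steps up to 60 °C.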

[2] = melting temperature; fluorescence melt of hairpins on a sequencing array, two-state fit, raised by 9.35 °C to match UV melts; details: sodium 0.088 M
Procedure, shortened: as §1

| Sequence | folding enthalpy [1] [kcal/mol] | Tm [2] [°C] |
| --- | --- | --- |
| GATCGGCGATCCGATC ((((((....)))))) | -35.3 | 55 |
| GATCGGCGCCCGATC ((((((...)))))) | -36.4 | 56.8 |
| GATCGGCGCTCCGATC ((((((....)))))) | -37.8 | 56.9 |
| GATCGGCGTCCGATC ((((((...)))))) | -40.5 | 56.4 |
| GATCGGCTAACCGATC ((((((....)))))) | -42.2 | 56.5 |
| GATCGGCTCCCGATC ((((((...)))))) | -38.4 | 57.8 |
| GATCGGCTGCCGATC ((((((...)))))) | -55.3 | 57.2 |
| GATCGGGAACCGATC ((((((...)))))) | -36 | 68.4 |
| GATCGGGAAGCCGATC ((((((....)))))) | -37.9 | 59.6 |
| GATCGGGAATCCGATC ((((((....)))))) | -38.6 | 64.8 |
| GATCGGGAGCCCGATC ((((((....)))))) | -36.5 | 55.5 |
| GATCGGGATACCGATC ((((((....)))))) | -45.8 | 65.7 |
| GATCGGGATCCCGATC ((((((....)))))) | -50.5 | 59.5 |
| GATCGGGCCCCCGATC ((((((....)))))) | -43.2 | 59.6 |
| GATCGGGCCCCGATC ((((((...)))))) | -44.1 | 57.5 |
| GATCGGGCGAAAGCCATC (((..(((....)))))) | -10.2 | 22.6 |
| GATCGGGCTCCCGATC ((((((....)))))) | -40.6 | 58.5 |
| GATCGGGGAAACTCGGTC ((.((.(....).)).)) | -28.3 | 38 |
| GATCGGGGACCCGATC ((((((....)))))) | -45.9 | 63 |
| GATCGGGGAGCCGATC ((((((....)))))) | -35.1 | 59.5 |
| GATCGGGGGCCCGATC ((((((....)))))) | -40.1 | 59.7 |
| GATCGGGGTGCCGATC ((((((....)))))) | -52.3 | 59.3 |
| GATCGGGTAACCGATC ((((((....)))))) | -36.6 | 68.1 |
| GATCGGGTAGCCGATC ((((((....)))))) | -41.9 | 62 |

| Sequence | folding enthalpy [1] [kcal/mol] | Tm [2] [°C] |
| --- | --- | --- |
| GATCGGGTGCCCGATC ((((((....)))))) | -36.7 | 60.1 |
| GATCGGTAACCCGATC ((((((....)))))) | -32.7 | 54.3 |
| GATCGGTAACCGATC ((((((...)))))) | -35.5 | 56.1 |
| GATCGGTAGCCGATC ((((((...)))))) | -42.2 | 55.4 |
| GATCGGTAGGCCGATC ((((((....)))))) | -40.5 | 57.9 |
| GATCGGTAGTCCGATC ((((((....)))))) | -44.4 | 55.6 |
| GATCGGTATCCGATC ((((((...)))))) | -40.8 | 57.4 |
| GATCGGTCGACCGATC ((((((....)))))) | -49.7 | 61.4 |
| GATCGGTGACCCGATC ((((((....)))))) | -36.5 | 55.8 |
| GATCGGTGACCGATC ((((((...)))))) | -38.7 | 55.5 |
| GATCGGTGCCCCGATC ((((((....)))))) | -29.1 | 57 |
| GATCGGTGTCCGATC ((((((...)))))) | -32 | 58.3 |
| GATCGGTGTTCCGATC ((((((....)))))) | -41.3 | 58.6 |
| GATCGGTTCCCCGATC ((((((....)))))) | -40 | 56.8 |
| GATCGGTTTTCCGATC ((((((....)))))) | -45.1 | 60.1 |
| GATCGTAAAACGATC ((((((...)))))) | -36.7 | 54.4 |
| GATCGTAAGTACGATC ((((((....)))))) | -32.9 | 53.3 |
| GATCGTACCACGATC ((((((...)))))) | -33.7 | 57.3 |
| GATCGTACCGACGATC ((((((....)))))) | -53.3 | 53.4 |
| GATCGTACGACGATC ((((((...)))))) | -37.2 | 54.5 |
| GATCGTACGTACGATC ((((((....)))))) | -36 | 57.9 |
| GATCGTACTCACGATC ((((((....)))))) | -44.5 | 53.9 |
| GATCGTACTTACGATC ((((((....)))))) | -39.8 | 55.3 |
| GATCGTAGAACGATC ((((((...)))))) | -36.6 | 55.2 |

| Sequence | folding enthalpy [1] [kcal/mol] | Tm [2] [°C] |
| --- | --- | --- |
| GATCGTAGCGACGATC ((((((....)))))) | -38.9 | 54.9 |
| GATCGTAGCTACGATC ((((((....)))))) | -43.2 | 59 |
| GATCGTAGGTACGATC ((((((....)))))) | -38.9 | 55.8 |
| GATCGTAGTGACGATC ((((((....)))))) | -33.7 | 56.6 |
| GATCGTAGTTACGATC ((((((....)))))) | -30.9 | 56.8 |
| GATCGTATCCACGATC ((((((....)))))) | -35.3 | 56.9 |
| GATCGTCAGTACGATC ((((((....)))))) | -42.8 | 53.7 |
| GATCGTCCAACGATC ((((((...)))))) | -39.4 | 55.6 |
| GATCGTCCCACGATC ((((((...)))))) | -38.5 | 57.6 |
| GATCGTCCCTACGATC ((((((....)))))) | -43.9 | 55 |
| GATCGTCGCACGATC ((((((...)))))) | -37.9 | 58.2 |
| GATCGTCGCGACGATC ((((((....)))))) | -37.5 | 67.6 |
| GATCGTCGTTACGATC ((((((....)))))) | -36 | 55.6 |
| GATCGTCTCTACGATC ((((((....)))))) | -38.4 | 54.5 |
| GATCGTGAAACGATC ((((((...)))))) | -36.8 | 66.8 |
| GATCGTGAACACGATC ((((((....)))))) | -34.5 | 63.6 |
| GATCGTGACGACGATC ((((((....)))))) | -39.2 | 56.8 |
| GATCGTGATGACGATC ((((((....)))))) | -37.8 | 54.4 |
| GATCGTGCCGACGATC ((((((....)))))) | -49.2 | 56.4 |
| GATCGTGCGAACGATC ((((((....)))))) | -32.9 | 64.1 |
| GATCGTGCGTACGATC ((((((....)))))) | -39.5 | 55 |
| GATCGTGCTTACGATC ((((((....)))))) | -38.4 | 56.4 |
| GATCGTGGAAACATGATC ((((.((....)).)))) | -43.8 | 47.5 |
| GATCGTGTAGACGATC ((((((....)))))) | -39.8 | 59.6 |

| Sequence | folding enthalpy [1] [kcal/mol] | Tm [2] [°C] |
| --- | --- | --- |
| GATCGTGTGTACGATC ((((((....)))))) | -40.9 | 54.7 |
| GATCGTTAAGACGATC ((((((....)))))) | -43.2 | 55.4 |
| GATCGTTACTACGATC ((((((....)))))) | -42.8 | 55.1 |
| GATCGTTCGGACGATC ((((((....)))))) | -37.8 | 56.9 |
| GATCGTTCGTACGATC ((((((....)))))) | -44.1 | 55.5 |
| GATCGTTCTACGATC ((((((...)))))) | -35.3 | 59.6 |
| GATCGTTGAACGATC ((((((...)))))) | -32.2 | 53.6 |
| GATCGTTGCAACGATC ((((((....)))))) | -59.5 | 59.2 |
| GATCGTTGCCACGATC ((((((....)))))) | -39.9 | 54.5 |
| GATCGTTGGGACGATC ((((((....)))))) | -36.7 | 59 |
| GATCGTTGTACGATC ((((((...)))))) | -38.8 | 61.1 |
| GATCGTTTAGACGATC ((((((....)))))) | -38.2 | 55.6 |
| GATCGTTTGACGATC ((((((...)))))) | -24.6 | 55.5 |
| GATCGTTTGGACGATC ((((((....)))))) | -44.5 | 56.3 |
| GATCGTTTTAACGATC ((((((....)))))) | -42.2 | 60.8 |
| GATCTAAAATTAGATC ((((((....)))))) | -29.9 | 35.7 |
| GATCTAAAGCTAGATC ((((((....)))))) | -18.3 | 35.4 |
| GATCTAAATATAGATC ((((((....)))))) | -25.9 | 35.7 |
| GATCTAAATTTAGATC ((((((....)))))) | -32.3 | 44.3 |
| GATCTAACGGTAGATC ((((((....)))))) | -38.4 | 40.5 |
| GATCTAACTATAGATC ((((((....)))))) | -29.3 | 37.5 |
| GATCTAACTTAGATC ((((((...)))))) | -29.3 | 37.3 |
| GATCTAAGAGTAGATC ((((((....)))))) | -14.9 | 37.1 |
| GATCTAAGGGTAGATC ((((((....)))))) | -25.1 | 35.3 |
